Laboratory results from article PMC11341692 (Nature Communications, 2024).

Test system: NET formation in human peripheral blood neutrophils
Test: MPO-ANCA-IC-induced NET formation in primed human peripheral blood neutrophils
Type: cell-based
Settings: for MPO-ANCA-IC-induced NET formation: avacopan 0.1 and 1 µM
How it was run: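 Neutrophils isolated with Polymorphprep from the blood of healthy volunteers (n = 3). Cells were pretreated 15 min with an NE inhibitor (0, 50, 500 µM) or a C5aR inhibitor (0, 0.1, 1 µM), then primed with 5 ng/ml TNF-α or 100 ng/ml C5a for 15 min at 37 °C. They were seeded on MPO-ANCA-IC-coated chambers at 5 × 10^5/well for 3–4 h at 37 °C, then PFA-fixed and stained for CD15, Cit-H3 and DAPI. DAPI-positive DNA area per neutrophil was taken from three random images per well.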

## Cc1ccc(NC(=O)[C@H]2CCCN(C(=O)c3c(C)cccc3F)[C@H]2c2ccc(NC3CCCC3)cc2)cc1C(F)(F)F [Avacopan, avacopan]
C5a-primed neutrophils
  MPO-ANCA-IC-induced NET formation: suppressed
TNF-α-primed neutrophils
  MPO-ANCA-IC-induced NET formation: but not in TNF-α-primed neutrophils

## CC(C)(C)C(=O)Oc1ccc(S(=O)(=O)Nc2ccccc2C(=O)NCC(=O)O)cc1 [Sivelestat]
TNF-α + MPO-ANCA-IC, sivelestat 0, 50, and 500 µM
  DAPI-positive DNA area per neutrophil: reduced by sivelestat dose-dependently and significantly
TNF-α + MPO-ANCA-IC, sivelestat 500 µM
  Neutrophil swelling (fold change): significantly suppressed
